Several values for one entry are separate records, joined by “and”; a condition that tells them apart may be missing. Identical values can stand only once. Activity calls are given as the source filed them.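 Rule for the calls: active = over 50% block of current through the KCNK9 TASK-3 potassium channel at 10 µM compound; inactive = the rest.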
Biological target: Potassium channel subfamily K member 9 (Homo sapiens) (UniProt Q9NPC2)
Experiment: KCNK9 current inhibition by patch clamp, SAR follow-up, cell-based, automated electrophysiology, HEK293 (AID 623898)
Details: HEK293 KCNK9, QPatch automated patch clamp current
Method in brief: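 material = HEK293 cells with tetracycline-inducible stable human KCNK9 expression | medium = 140 mM potassium external buffer, pH 7.40 | doses = cumulative compound concentration series on each cell | times = 5 min compound exposure per concentration | technique = automated whole-cell voltage clamp, current at -30 mV | read-out basis = per-cell IC50, Hill slope fixed at 1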

Potassium channel subfamily K member 9 (Homo sapiens), sequence (Q9NPC2 whole entry, looked up): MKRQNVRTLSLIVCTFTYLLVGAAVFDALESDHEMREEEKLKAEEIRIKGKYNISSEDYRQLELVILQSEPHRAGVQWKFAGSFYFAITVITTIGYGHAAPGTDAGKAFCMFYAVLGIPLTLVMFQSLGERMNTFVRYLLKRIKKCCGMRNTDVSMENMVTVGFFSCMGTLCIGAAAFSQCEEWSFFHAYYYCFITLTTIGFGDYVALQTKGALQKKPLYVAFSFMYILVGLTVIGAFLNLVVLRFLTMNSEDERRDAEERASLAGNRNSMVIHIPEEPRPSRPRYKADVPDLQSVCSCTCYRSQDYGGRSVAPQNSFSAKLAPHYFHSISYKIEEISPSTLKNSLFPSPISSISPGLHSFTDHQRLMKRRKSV

outcome | IC50 | Compound
inactive |  | C[C@H]([C@@H]1CC2CC[C@H]1C2)n1c(-c2ccsc2)n[nH]c1=S
 | 250 nM | CCOc1ccccc1C(=O)Nc1cccc(NC(=O)c2ccccc2C(F)(F)F)c1
 | 490 nM | CC(C1CC2CCC1C2)n1c(-c2ccco2)nn(CCc2ccncc2)c1=S (centres undefined)
 | 760 nM | Cc1cccc(-c2n[nH]c(=S)n2C(C)C2CC3CCC2C3)c1 (centres undefined)
 | 3780 nM | S=c1[nH]nc(-c2ccco2)n1CC1CCCCC1
 | 8480 nM | COc1ccccc1NC(=O)c1cccc(NC(=O)c2ccccc2)c1
 | 620 nM | CC(C1CC2CCC1C2)n1c(-c2ccsc2)n[nH]c1=S (centres undefined)
 | 940 nM | CC(C1CC2CCC1C2)n1c(-c2ccoc2)n[nH]c1=S (centres undefined)
 | 950 nM | CC(C1CC2CCC1C2)n1c(-c2ccccc2Cl)n[nH]c1=S (centres undefined)
 | 420 nM | COc1cccc(C(=O)Nc2cccc(NC(=O)c3ccccc3)c2)c1
 | 2380 nM | CCOc1ccccc1NC(=O)c1cccc(NC(=O)c2cccc(C)c2)c1
 | 250 nM and 230 nM | CC(C1CC2CCC1C2)n1c(-c2ccco2)n[nH]c1=S (centres undefined)
 | 270 nM | Cc1ccccc1C(=O)Nc1cccc(NC(=O)c2ccccc2)c1
 | 670 nM | COc1ccccc1C(=O)Nc1cccc(NC(=O)c2ccccc2C(C)C)c1
 | 250 nM | CC(C1CC2CCC1C2)n1c(-c2ccccc2F)n[nH]c1=S (centres undefined)
 | 950 nM | Cc1cccc(C(=O)Nc2cccc(NC(=O)c3ccco3)c2)c1
inactive |  | CC(C)n1c(-c2ccco2)n[nH]c1=S
 | 2140 nM | CCOc1ccccc1NC(=O)c1cccc(NC(=O)c2ccccc2)c1
 | 1040 nM | COc1ccccc1-c1n[nH]c(=S)n1C(C)C1CC2CCC1C2 (centres undefined)
 | 1110 nM | CCOc1ccccc1NC(=O)c1cccc(NC(=O)C2CCCCC2)c1
 | 3160 nM | COc1ccccc1NC(=O)c1cccc(NC(=O)C2CCCC2)c1
inactive |  | Cc1ccc(C(=O)Nc2cccc(NC(=O)c3ccccc3)c2)cc1
 | 1240 nM | CC(C1CC2CCC1C2)n1c(-c2ccccc2)n[nH]c1=S (centres undefined)
 | 710 nM | COc1ccccc1C(=O)Nc1cccc(NC(=O)c2ccccc2OC)c1
 | 2240 nM | Cc1cccc(C(=O)Nc2cccc(NC(=O)c3cccc(C)c3)c2)c1
 | 590 nM | CC(CC1CC2CCC1C2)n1c(-c2ccco2)n[nH]c1=S (centres undefined)
 | 960 nM | Cc1ccccc1-c1n[nH]c(=S)n1C(C)C1CC2CCC1C2 (centres undefined)

outcome | IC50 | Compound
 | 2100 nM | CCOc1ccccc1NC(=O)c1cccc(NC(=O)c2cccc(C(F)(F)F)c2)c1
 | 410 nM | C[C@@H]([C@@H]1CC2CC[C@H]1C2)n1c(-c2ccco2)n[nH]c1=S
 | 6100 nM | O=C(Nc1cccc(NC(=O)c2ccccn2)c1)c1ccccc1
 | 1490 nM | COc1ccccc1C(=O)Nc1cccc(NC(=O)c2cccc(C)c2)c1
 | 520 nM | CCOc1ccccc1NC(=O)c1cccc(NC(=O)c2ccccc2C(F)(F)F)c1
 | 960 nM | CC(C1CC2CCC1C2)n1c(-c2cccc(Cl)c2)n[nH]c1=S (centres undefined)
 | 410 nM and 680 nM | C[C@@H]([C@@H]1CC2CC[C@H]1C2)n1c(-c2ccsc2)n[nH]c1=S
 | 330 nM | COc1ccc(-c2n[nH]c(=S)n2C(C)C2CC3CCC2C3)cc1 (centres undefined)
 | 8100 nM | O=C(Nc1cccc(NC(=O)C2CCCCC2)c1)c1ccccc1
 | 480 nM | Cc1cccc(C(=O)Nc2cccc(NC(=O)c3ccccc3C)c2)c1
 | 3900 nM | CCOc1ccccc1NC(=O)c1cccc(NC(=O)CC2CCCC2)c1
 | 680 nM | C[C@H](C1CCCCC1)n1c(-c2ccsc2)n[nH]c1=S
 | 5480 nM | COc1ccc(CCSc2nnc(-c3ccco3)n2C(C)C2CC3CCC2C3)cc1OC (centres undefined)
 | 280 nM | COc1cccc(-c2n[nH]c(=S)n2C(C)C2CC3CCC2C3)c1 (centres undefined)
 | 490 nM | CCOc1ccccc1C(=O)Nc1cccc(NC(=O)C2CCCC2)c1
 | 1720 nM | CC(C1CC2CCC1C2)n1c(-c2cccc(N(C)C)c2)n[nH]c1=S (centres undefined)
 | 510 nM | C[C@H](C1CCCCC1)n1c(-c2ccco2)n[nH]c1=S
 | 1490 nM | CCOc1ccccc1NC(=O)c1cccc(NC(=O)c2ccccc2OC(F)(F)F)c1
 | 6660 nM | C[C@@H](C1CCCCC1)n1c(-c2ccco2)n[nH]c1=S
 | 990 nM | Cc1cccc(C(=O)Nc2cccc(NC(=O)c3ccccc3OC(F)(F)F)c2)c1
 | 600 nM | COc1ccccc1C(=O)Nc1cccc(NC(=O)c2ccccc2OC(F)(F)F)c1
 | 2520 nM | Cc1cccc(C(=O)Nc2cccc(NC(=O)c3ccccc3OCC(C)C)c2)c1
 | 850 nM | O=C(Nc1cccc(NC(=O)c2ccccc2C(F)(F)F)c1)c1ccccc1
 | 4730 nM | CCOc1ccccc1NC(=O)c1cccc(NC(=O)CC2CCCCC2)c1
 | 380 nM | CCOc1ccccc1C(=O)Nc1cccc(NC(=O)c2cccc(C)c2)c1
inactive |  | O=C(Nc1cccc(NC(=O)c2ccc(C(F)(F)F)cc2)c1)c1ccccc1
 | 180 nM | CCOc1ccccc1C(=O)Nc1cccc(NC(=O)c2ccccc2OC)c1

Source: PubChem BioAssay AID623898 (Johns Hopkins Ion Channel Center, 2012)
